Results from ChEMBL document CHEMBL1275461, “Early bactericidal activity and pharmacokinetics of the diarylquinoline TMC207 in treatment of pulmonary tuberculosis” (Antimicrob Agents Chemother, 2008).
≈ marks a conversion by molar mass, not a printed value.

Columns and labels:
[1] = Drug uptake in pulmonary tuberculosis patient at 400 mg/kg, po once daily for 7 days by liquid chromatography-MS/MS analysis; format: ADME, organism-based; set-up: dose 400 mg/kg, route oral; conditions: human, in vivo, read-out: Drug uptake
Outline: (§1)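 Treatment-naïve smear-positive pulmonary TB patients, hospitalized; 7-day oral once-daily monotherapy, directly observed, within 30 min after breakfast. Heparinized plasma taken predose and 1, 2, 3, 4, 5, 6, 8, 12 and 24 h postdose on day 7, plus predose on days 5 and 6. Parent drug and N-monodesmethyl metabolite measured by validated LC-MS/MS. Noncompartmental parameters; AUC0-24 by linear trapezoidal rule.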

[2] = Cmax in pulmonary tuberculosis patient at 25 mg/kg, po once daily for 7 days by liquid chromatography-MS/MS analysis; format: ADME, organism-based; set-up: dose 25 mg/kg, route oral; conditions: human, in vivo; outline: as §1
[3] = Cmax in pulmonary tuberculosis patient at 100 […], po once daily for 7 days by liquid chromatography-MS/MS analysis; format: ADME, organism-based; set-up: dose 100 mg/kg, route oral; conditions: human, in vivo; outline: as §1
[4] = Cmax in pulmonary tuberculosis patient at 400 mg/kg, po once daily for 7 days by liquid chromatography-MS/MS analysis; format: ADME, organism-based; set-up: dose 400 mg/kg, route oral; conditions: human, in vivo; outline: as §1
[5] = Tmax in pulmonary tuberculosis patient at 25 mg/kg, po once daily for 7 days by liquid chromatography-MS/MS analysis; format: ADME, organism-based; set-up: dose 25 mg/kg, route oral; conditions: human, in vivo; outline: as §1
[6] = Tmax in pulmonary tuberculosis patient at 100 […], po once daily for 7 days by liquid chromatography-MS/MS analysis; format: ADME, organism-based; set-up: dose 100 mg/kg, route oral; conditions: human, in vivo; outline: as §1
[7] = Tmax in pulmonary tuberculosis patient at 400 mg/kg, po once daily for 7 days by liquid chromatography-MS/MS analysis; format: ADME, organism-based; set-up: dose 400 mg/kg, route oral; conditions: human, in vivo; outline: as §1
[8] = AUC (0 to 24 hrs) in pulmonary tuberculosis patient at 25 mg/kg, po once daily for 7 days by liquid chromatography-MS/MS analysis; format: ADME, organism-based; set-up: time < 24 hr, dose 25 mg/kg, route oral; conditions: human, plasma
Outline: (§2)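 Treatment-naïve, sputum smear-positive patients, hospitalized, took the drug orally once daily under direct observation within 30 min after breakfast. On day 7, heparinized plasma was drawn predose and at 1, 2, 3, 4, 5, 6, 8, 12 and 24 h for parent drug and M2 metabolite. Levels were measured by validated LC-MS/MS, and AUC0-24 was calculated noncompartmentally by the linear trapezoidal rule.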

[9] = AUC (0 to 24 hrs) in pulmonary tuberculosis patient at 100 […], po once daily for 7 days by liquid chromatography-MS/MS analysis; format: ADME, organism-based; set-up: time < 24 hr, dose 100 mg/kg, route oral; conditions: human, plasma; outline: as §2
[10] = AUC (0 to 24 hrs) in pulmonary tuberculosis patient at 400 mg/kg, po once daily for 7 days by liquid chromatography-MS/MS analysis; format: ADME, organism-based; set-up: time < 24 hr, dose 400 mg/kg, route oral; conditions: human, plasma; outline: as §2
Homo sapiens [11] = assay: Steady-state plasma concentration in pulmonary tuberculosis patient at 25 mg/kg, po once daily for 7 days by liquid chromatography-MS/MS analysis; format: ADME, organism-based; set-up: dose 25 mg/kg, route oral; conditions: in vivo, 168 h; outline: as §1
Homo sapiens [12] = assay: Steady-state plasma concentration in pulmonary tuberculosis patient at 100 […], po once daily for 7 days by liquid chromatography-MS/MS analysis; format: ADME, organism-based; set-up: dose 100 mg/kg, route oral; conditions: in vivo, 168 h; outline: as §1
Homo sapiens [13] = assay: Steady-state plasma concentration in pulmonary tuberculosis patient at 400 mg/kg, po once daily for 7 days by liquid chromatography-MS/MS analysis; format: ADME, organism-based; set-up: dose 400 mg/kg, route oral; conditions: in vivo, 168 h; outline: as §1
Homo sapiens [14] = assay: Toxicity in pulmonary tuberculosis patient assessed as hemoptysis at 100 […], po once daily; format: organism-based; set-up: dose 100 mg/kg, route oral; conditions: in vivo
Homo sapiens [15] = assay: Toxicity in pulmonary tuberculosis patient assessed as hemoptysis at 400 mg/kg, po once daily; format: organism-based; set-up: dose 400 mg/kg, route oral; conditions: in vivo
Homo sapiens [16] = assay: Toxicity in pulmonary tuberculosis patient assessed as rash at 100 […], po once daily; format: organism-based; set-up: dose 100 mg/kg, route oral; conditions: in vivo
Homo sapiens [17] = assay: Toxicity in pulmonary tuberculosis patient assessed as diarrhea at 400 mg/kg, po once daily; format: organism-based; set-up: dose 400 mg/kg, route oral; conditions: in vivo
Homo sapiens [18] = assay: Toxicity in pulmonary tuberculosis patient assessed as somnolence at 400 mg/kg, po once daily for 7 days; format: organism-based; set-up: dose 400 mg/kg, route oral; conditions: in vivo, 168 h
Homo sapiens [19] = assay: Cardiotoxicity in pulmonary tuberculosis patient assessed as increase in QT interval at 100 […], po once daily for 7 days; format: toxicity, organism-based; set-up: dose 100 mg/kg, route oral; conditions: in vivo, 168 h
Homo sapiens [20] = assay: Cardiotoxicity in pulmonary tuberculosis patient assessed as increase in QT interval at 400 mg/kg, po once daily for 7 days; format: toxicity, organism-based; set-up: dose 400 mg/kg, route oral; conditions: in vivo, 168 h
[21] = system: Mycobacterium tuberculosis; assay: Antimicrobial activity against drug-sensitive Mycobacterium tuberculosis; format: functional
[22] = system: Mycobacterium tuberculosis; assay: Bactericidal activity against Mycobacterium tuberculosis in pulmonary tuberculosis patient assessed as reduction in sputum bacterial count at 25 […], po once daily measured after 1 day; format: functional
Outline: (§3)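 Hospitalized treatment-naïve smear-positive patients took oral doses once daily, observed, after breakfast. Sputum was pooled over 16 h overnight at baseline, after each of the 7 dosing days, and on the night after the first standard-therapy dose. Sputum was stirred, digested with dithiothreitol for 20 min at room temperature, and diluted 10-fold. Dilutions were plated in quadruplicate on selective 7H11 agar and counted after 3-4 weeks at 37°C at 20-200 colonies. The read-out was change in log10 CFU/ml from baseline, with a count of 0 set to log 0.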

[23] = system: Mycobacterium tuberculosis; assay: Bactericidal activity against Mycobacterium tuberculosis in pulmonary tuberculosis patient assessed as reduction in sputum bacterial count at 25 […], po once daily measured after 2 days; format: functional; outline: as §3

COc1nc2ccc(Br)cc2cc1[C@@H](c1ccccc1)[C@@](O)(CCN(C)C)c1cccc2ccccc12 [BEDAQUILINE]
concentration at 168 h [1]: 1530 ng/mL
Cmax [2]: 319 ng/mL
Cmax [3]: 1210 ng/mL
Cmax [4]: 5500 ng/mL
Tmax [5]: 3.93 h
Tmax [6]: 4 h
Tmax [7]: 4 h
AUC at 24 h [8]: 3970 ng·h/mL
AUC at 24 h [9]: 16000 ng·h/mL
AUC at 24 h [10]: 64800 ng·h/mL
Css (Homo sapiens [11]): 165.5 ng/mL
Css (Homo sapiens [12]): 667.7 ng/mL
Css (Homo sapiens [13]): 2696 ng/mL
Activity (Homo sapiens [14]): 6.3%
Activity (Homo sapiens [15]): 21.4%
Activity (Homo sapiens [16]): 7%
Activity (Homo sapiens [17]): 7%
Activity (Homo sapiens [18]): 7%
Time (Homo sapiens [19]): 7.1 ms
Time (Homo sapiens [20]): 18.8 ms
MIC [21]: 0.03 µg/mL (≈ 0.054 µM)
log10CFU/ml [22]: -0.06
log10CFU/ml [23]: 0.02
